# Assays:
# [1] = system: Mus musculus; assay: Toxicity in CD-1 mouse allografted with mouse S180A cells assessed as change in body weight at maximum effective dose administered qd for 6 days (reference value: 23.2%); type: organism-based; settings: 144 h
# [2] = Antineoplastic activity against mouse S180A cells allografted in CD-1 mouse assessed as average survival at maximum effective dose administered qd for 6 days relative to control; type: functional
# How it was run: (§1)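 Sarcoma 180 ascites cells were transplanted from a donor mouse bearing a 7-day tumour. Each agent was tested at 10–60 mg/kg/day, once daily for six consecutive days, starting 24 h after transplantation, in groups of 5–10 mice. Pooled untreated controls totalled 40 mice. Mice surviving beyond 50 days were counted as 50-day survivors, and body-weight change over therapy served as the toxicity index.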
# [3] = Antineoplastic activity against mouse S180A cells allografted in CD-1 mouse assessed as average survival at maximum effective dose administered qd for 6 days (reference value: 12.5 +/- 0.3 days); type: functional; how it was run: as §1
# [4] = Antineoplastic activity against mouse S180A cells allografted in CD-1 mouse assessed as mouse survival at maximum effective dose administered qd for 6 days measured for 50 days relative to control; type: functional; how it was run: as §1
# [5] = Antineoplastic activity against mouse S180A cells allografted in CD-1 mouse assessed as maximum dose required for increase in mouse survival administered qd for 6 days; type: functional
Structure (SMILES),Activity [1] [%],T/C [2] [%],Survival [3] [days],Survival [4] [%],Activity [5] [mg/kg]
O=S(=O)(N/N=C/c1cccc[n+]1[O-])c1ccccc1,-5.2,339,42.4,40,40
Cc1ccc(S(=O)(=O)N/N=C/c2cccnc2)cc1,12.6,106,13.2,0,60
O=S(=O)(N/N=C/c1ccc2ccccc2[n+]1[O-])c1ccccc1,2.6,109,13.6,0,20
O=S(=O)(Cc1ccccc1)N/N=C/c1cccc[n+]1[O-],-0.3,282,35.2,40,40
Cc1ccc(S(=O)(=O)N/N=C/c2cc[n+]([O-])cc2)cc1,17.7,123,15.4,0,60
O=S(=O)(Cc1ccccc1)N/N=C/c1ccncc1,-3.3,169,21.2,0,60
CS(=O)(=O)N/N=C/c1ccncc1,18.6,107,13.4,0,20
Cc1ccc(S(=O)(=O)N/N=C/c2ccc[n+]([O-])c2)cc1,0,109,13.6,0,60
Cc1ccc(S(=O)(=O)N/N=C/c2ccncc2)cc1,-0.9,226,28.2,10,60
Cc1ccc(S(=O)(=O)N/N=C/c2ccccc2[N+](=O)[O-])cc1,2.1,105,13.2,0,60
Cc1ccc(S(=O)(=O)N/N=C/c2ccccc2)cc1,15.1,115,14.4,0,20
Cc1ccc(C(=O)N/N=C/c2ccccn2)cc1,17.4,94,11.8,0,60
CS(=O)(=O)N/N=C/c1cccc[n+]1[O-],20,123,15.4,0,60
O=S(=O)(N/N=C/c1c2ccccc2cc[n+]1[O-])c1ccccc1,1.6,107,13.4,0,10
Cc1ccc(C(=O)N/N=C/c2cccc[n+]2[O-])cc1,10.2,90,11.2,0,60
Cc1ccc(S(=O)(=O)N/N=C/c2ccccn2)cc1,20.1,123,15.4,0,10

# Source: ChEMBL document CHEMBL3271971, “Antineoplastic and biochemical properties of arylsulfonylhydrazones of 2-formylpyridine N-oxide” (J Med Chem, 1976)
